# Source: ChEMBL document CHEMBL1240409, “Design, synthesis and evaluation of (E)-alpha-benzylthio chalcones as novel inhibitors of BCR-ABL kinase” (Bioorg Med Chem, 2010)
# Active and inactive are the calls of the source. No cut-off for these calls is given here.
# How the values were obtained:
# K562 = experiment: Growth inhibition of human K562 cells expressing p210Bcr/Abl after 96 hrs by trypan blue exclusion assay; format: functional, cell-based; settings: K562, 96 h
# In short: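 K562 cells were kept in RPMI with 10% FBS and penicillin–streptomycin at 37 °C under 5% CO2. Cells were seeded at 1 × 10^5 cells/mL with a range of compound concentrations, using DMSO as the negative control. After 96 h, viability was counted by Trypan blue exclusion and expressed as percent of DMSO control to derive GI50.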
# DU-145 = experiment: Growth inhibition of human DU145 cells after 96 hrs by trypan blue exclusion assay; format: functional; settings: DU-145, 96 h
# Bcr/Abl fusion protein = Bcr/Abl fusion protein (Homo sapiens, UniProt P00519); experiment: Inhibition of BCR/ABL p210 autophosphorylation in human K562 cells after 2 hrs by Western blot analysis; format: cell-based
# [1] = Aqueous solubility of the compound; format: physicochemical; settings: buffer
# [2] = target: Bcr/Abl fusion protein (Homo sapiens) (UniProt P00519+P11274); experiment: Inhibition of BCR/ABL p210 autophosphorylation in human K562 cells at 0.2 to 10 uM after 2 hrs by Western blot analysis; format: cell-based
# In short: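 Exponentially growing K562 cells were treated for 2 h with rising compound concentrations, diluted from 10 mM DMSO stocks via 1000× DMSO working stocks, or with DMSO vehicle. Lysates were run on 10% SDS–PAGE. Blots were probed sequentially for phospho-BCR-ABL and total BCR-ABL, detected with infrared-dye secondaries, and quantified by densitometry. The phospho signal was normalized to total, with % inhibition relative to vehicle.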
# [3] = Aqueous solubility of the compound
# Chain of Bcr/Abl fusion protein (P00519 whole entry, the tested form may be a part): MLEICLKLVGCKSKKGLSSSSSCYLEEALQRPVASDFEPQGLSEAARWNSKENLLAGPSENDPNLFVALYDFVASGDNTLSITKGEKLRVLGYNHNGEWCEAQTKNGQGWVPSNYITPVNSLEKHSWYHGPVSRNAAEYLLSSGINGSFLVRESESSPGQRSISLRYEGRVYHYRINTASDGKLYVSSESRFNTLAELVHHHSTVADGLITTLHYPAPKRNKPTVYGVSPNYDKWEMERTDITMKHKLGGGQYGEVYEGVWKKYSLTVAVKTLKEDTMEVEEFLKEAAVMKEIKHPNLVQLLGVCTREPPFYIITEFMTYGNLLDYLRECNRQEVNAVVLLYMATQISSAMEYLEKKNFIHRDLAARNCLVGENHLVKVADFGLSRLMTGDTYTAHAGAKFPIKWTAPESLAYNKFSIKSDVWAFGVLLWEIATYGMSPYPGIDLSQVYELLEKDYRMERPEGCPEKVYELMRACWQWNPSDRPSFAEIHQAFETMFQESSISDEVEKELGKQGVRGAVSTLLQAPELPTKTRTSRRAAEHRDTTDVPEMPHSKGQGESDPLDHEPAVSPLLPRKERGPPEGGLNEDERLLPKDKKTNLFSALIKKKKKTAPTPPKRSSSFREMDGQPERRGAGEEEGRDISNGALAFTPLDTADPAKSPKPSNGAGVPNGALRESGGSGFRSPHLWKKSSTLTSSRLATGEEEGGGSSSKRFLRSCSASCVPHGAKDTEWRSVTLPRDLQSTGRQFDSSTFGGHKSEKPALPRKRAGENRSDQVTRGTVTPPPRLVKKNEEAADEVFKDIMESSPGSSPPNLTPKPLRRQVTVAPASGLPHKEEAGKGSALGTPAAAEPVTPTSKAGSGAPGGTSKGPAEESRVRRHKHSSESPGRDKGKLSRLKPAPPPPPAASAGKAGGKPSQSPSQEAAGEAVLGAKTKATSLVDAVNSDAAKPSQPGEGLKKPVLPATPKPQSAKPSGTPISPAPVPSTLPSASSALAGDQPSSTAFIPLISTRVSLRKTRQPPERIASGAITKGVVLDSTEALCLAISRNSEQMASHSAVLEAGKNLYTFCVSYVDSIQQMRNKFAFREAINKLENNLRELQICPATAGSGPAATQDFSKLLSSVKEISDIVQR
# Chain of Bcr/Abl fusion protein (P11274 whole entry, further chain, the tested form may be a part): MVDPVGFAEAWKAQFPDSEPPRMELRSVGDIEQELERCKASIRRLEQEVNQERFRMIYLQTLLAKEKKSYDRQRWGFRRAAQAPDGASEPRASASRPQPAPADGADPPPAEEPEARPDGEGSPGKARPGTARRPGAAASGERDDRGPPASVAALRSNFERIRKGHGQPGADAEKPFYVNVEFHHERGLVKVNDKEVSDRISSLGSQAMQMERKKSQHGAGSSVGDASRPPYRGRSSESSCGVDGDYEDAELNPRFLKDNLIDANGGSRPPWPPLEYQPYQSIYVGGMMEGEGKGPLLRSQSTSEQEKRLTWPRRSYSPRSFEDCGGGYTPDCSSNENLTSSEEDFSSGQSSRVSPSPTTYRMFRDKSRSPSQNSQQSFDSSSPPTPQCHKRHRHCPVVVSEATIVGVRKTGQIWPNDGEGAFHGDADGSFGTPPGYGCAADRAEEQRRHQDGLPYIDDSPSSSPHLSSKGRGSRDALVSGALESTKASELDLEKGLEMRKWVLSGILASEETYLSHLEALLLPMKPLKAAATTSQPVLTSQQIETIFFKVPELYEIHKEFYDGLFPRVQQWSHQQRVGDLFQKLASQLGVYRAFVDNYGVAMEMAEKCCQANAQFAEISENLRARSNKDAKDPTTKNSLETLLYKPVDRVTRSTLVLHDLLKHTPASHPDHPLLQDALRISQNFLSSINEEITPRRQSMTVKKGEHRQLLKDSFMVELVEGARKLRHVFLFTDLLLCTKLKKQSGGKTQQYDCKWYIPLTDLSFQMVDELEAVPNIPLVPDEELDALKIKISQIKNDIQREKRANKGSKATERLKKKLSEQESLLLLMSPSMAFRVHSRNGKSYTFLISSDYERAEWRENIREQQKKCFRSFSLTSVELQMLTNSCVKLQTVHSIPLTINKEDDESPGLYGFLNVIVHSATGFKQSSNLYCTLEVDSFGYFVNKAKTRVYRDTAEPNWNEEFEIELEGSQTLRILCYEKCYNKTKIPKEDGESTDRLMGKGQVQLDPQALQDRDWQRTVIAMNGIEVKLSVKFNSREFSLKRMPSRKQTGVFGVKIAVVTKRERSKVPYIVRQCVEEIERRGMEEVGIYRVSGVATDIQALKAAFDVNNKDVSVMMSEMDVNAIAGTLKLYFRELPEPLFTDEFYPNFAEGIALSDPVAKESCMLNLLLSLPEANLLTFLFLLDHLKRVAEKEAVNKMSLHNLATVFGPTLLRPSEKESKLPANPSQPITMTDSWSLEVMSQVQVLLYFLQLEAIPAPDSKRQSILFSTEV
# Chain of Bcr/Abl fusion protein (Homo sapiens) (P00519 whole entry, looked up, the tested form may be a part): as the sequence (P00519 whole entry, the tested form may be a part) above
# Chain of Bcr/Abl fusion protein (Homo sapiens) (P11274 whole entry, looked up, the tested form may be a part): as the sequence (P11274 whole entry, further chain, the tested form may be a part) above
Structure (SMILES),GI50 (K562),IC50 (K562),GI50 (DU-145),IC50 (Bcr/Abl fusion protein),solubility [1],inhibition [2],solubility [3]
O=C(O)c1ccc(C(=O)/C(=C\c2ccc(Br)c([N+](=O)[O-])c2)SCc2ccc(Br)cc2)cc1,< 1000 nM,900 nM,1000 nM,10000 nM,< 1000 µg/mL,,
O=C(O)c1ccc(C(=O)/C(=C\c2ccc(F)c([N+](=O)[O-])c2)SCc2ccc(Cl)cc2)cc1,10000 nM,500 nM,50000 nM,2500 nM,< 1000 µg/mL,,
O=C(/C(=C\c1ccc(F)c([N+](=O)[O-])c1)SCc1ccc(F)cc1)c1ccc(C(=O)N2CCN(CCO)CC2)cc1,,500 nM,,500 nM,> 10000 µg/mL,Active,> 10000 µg/mL
O=C(O)c1ccc(C(=O)/C(=C\c2ccc(Cl)c([N+](=O)[O-])c2)SCc2ccc(Cl)cc2)cc1,< 1000 nM,500 nM,1000 nM,10000 nM,< 1000 µg/mL,,
O=C(O)c1ccc(C(=O)/C(=C\c2ccc(Br)c([N+](=O)[O-])c2)SCc2ccc(Cl)cc2)cc1,< 1000 nM,600 nM,< 1000 nM,2500 nM,< 1000 µg/mL,,
O=C(/C(=C\c1ccc(F)c([N+](=O)[O-])c1)SCc1ccc(F)cc1)c1ccc(F)cc1,< 1000 nM,600 nM,1000 nM,2500 nM,< 1000 µg/mL,,
CCN(CC)CCNC(=O)c1ccc(C(=O)/C(=C\c2ccc(F)c([N+](=O)[O-])c2)SCc2ccc(Br)cc2)cc1,,500 nM,,500 nM,> 10000 µg/mL,,> 10000 µg/mL
O=C(O)c1ccc(C(=O)/C(=C\c2ccc(F)cc2[N+](=O)[O-])SCc2ccc(Br)cc2)cc1,,20000 nM,,> 20000 nM,< 1000 µg/mL,,
O=C(/C(=C\c1ccc(F)c([N+](=O)[O-])c1)SCc1ccc(Br)cc1)c1ccc(C(=O)N2CCN(CCO)CC2)cc1,< 250 nM,500 nM,750 nM,500 nM,> 10000 µg/mL,Active,> 10000 µg/mL
O=C(O)c1ccc(C(=O)/C(=C\c2ccc([N+](=O)[O-])c(F)c2)SCc2ccc(Br)cc2)cc1,,5000 nM,,> 20000 nM,< 1000 µg/mL,,
O=C(O)c1ccc(C(=O)/C(=C\c2ccc(F)c([N+](=O)[O-])c2)SCc2ccccc2)cc1,,300 nM,,2500 nM,< 1000 µg/mL,,
O=C(O)c1ccc(C(=O)/C(=C\c2ccc(Cl)c([N+](=O)[O-])c2)SCc2ccc(F)cc2)cc1,< 1000 nM,500 nM,1000 nM,2500 nM,< 1000 µg/mL,,
O=C(O)c1ccc(C(=O)/C(=C\c2ccc(F)c([N+](=O)[O-])c2)S(=O)(=O)Cc2ccc(Br)cc2)cc1,,5000 nM,,> 20000 nM,< 1000 µg/mL,,
O=C(O)c1ccc(C(=O)/C(=C\c2ccc(Cl)c([N+](=O)[O-])c2)SCc2ccc(Cl)cc2Cl)cc1,< 1000 nM,600 nM,1000 nM,2500 nM,< 1000 µg/mL,,
O=C(O)c1ccc(C(=O)/C(=C\c2ccc(Br)c([N+](=O)[O-])c2)SCc2ccc(F)cc2)cc1,< 1000 nM,400 nM,1000 nM,15000 nM,< 1000 µg/mL,,
O=C(O)c1ccc(C(=O)/C(=C\c2ccc(F)c([N+](=O)[O-])c2)Sc2ccc(Br)cc2)cc1,,1500 nM,,20000 nM,< 1000 µg/mL,,
O=C(O)c1ccc(C(=O)/C(=C\c2ccc([N+](=O)[O-])cc2F)SCc2ccc(Br)cc2)cc1,,7500 nM,,> 20000 nM,< 1000 µg/mL,,

Structure (SMILES),GI50 (K562),IC50 (K562),GI50 (DU-145),IC50 (Bcr/Abl fusion protein),solubility [1],inhibition [2],solubility [3]
O=C(O)c1ccc(C(=O)/C(=C\c2ccc(Cl)c([N+](=O)[O-])c2)S(=O)(=O)Cc2ccc(Br)cc2)cc1,25000 nM,25000 nM,25000 nM,> 20000 nM,< 1000 µg/mL,,
O=C(O)c1ccc(C(=O)/C(=C\c2ccc(F)c([N+](=O)[O-])c2)[S+]([O-])Cc2ccc(Br)cc2)cc1 (centres undefined),,75000 nM,,> 20000 nM,< 1000 µg/mL,,
O=C(O)c1ccc(C(=O)/C(=C\c2ccc(F)c([N+](=O)[O-])c2)SCc2ccc(C(F)(F)F)cc2)cc1,< 1000 nM,400 nM,1000 nM,200 nM,< 1000 µg/mL,Active,
O=C(O)c1ccc(C(=O)/C(=C\c2cc([N+](=O)[O-])ccc2F)SCc2ccc(Br)cc2)cc1,,7500 nM,,> 20000 nM,< 1000 µg/mL,,
O=C(O)c1ccc(C(=O)/C(=C\c2ccc(O)c([N+](=O)[O-])c2)SCc2ccc(Br)cc2)cc1,50000 nM,75000 nM,50000 nM,> 20000 nM,< 1000 µg/mL,,
O=C(O)c1ccc(C(=O)/C(=C\c2ccc(F)c([N+](=O)[O-])c2)SCc2ccc(Cl)cc2Cl)cc1,< 1000 nM,400 nM,1000 nM,2500 nM,< 1000 µg/mL,,
O=C(O)c1ccc(C(=O)/C(=C\c2ccc(Cl)c([N+](=O)[O-])c2)SCc2ccccc2F)cc1,< 1000 nM,800 nM,1000 nM,10000 nM,< 1000 µg/mL,,
COc1cc(/C=C(/SCc2ccc(Br)cc2)C(=O)c2ccc(C(=O)O)cc2)ccc1F,1000 nM,20000 nM,1000 nM,> 20000 nM,< 1000 µg/mL,,
O=C(O)c1ccc(C(=O)/C(=C\c2ccc(F)c([N+](=O)[O-])c2)SCc2ccccc2Cl)cc1,1000 nM,500 nM,1000 nM,10000 nM,< 1000 µg/mL,,
O=C(O)c1ccc(C(=O)/C(=C\c2ccc(Br)c([N+](=O)[O-])c2)SCc2ccc(Cl)cc2Cl)cc1,< 1000 nM,600 nM,1000 nM,2500 nM,< 1000 µg/mL,,
O=C(O)c1ccc(C(=O)/C(=C\c2ccc(Cl)c([N+](=O)[O-])c2)SCc2ccc(Br)cc2)cc1,1000 nM,700 nM,500 nM,10000 nM,< 1000 µg/mL,,
COC(=O)c1ccc(C(=O)/C(=C\c2ccc(F)c([N+](=O)[O-])c2)SCc2ccc(Br)cc2)cc1,,300 nM,,750 nM,< 1000 µg/mL,Active,
O=C(O)c1ccc(C(=O)/C(=C\c2ccc(O)c(Br)c2)SCc2ccc(Br)cc2)cc1,25000 nM,35000 nM,25000 nM,> 20000 nM,< 1000 µg/mL,,
Cc1ccc(CS/C(=C/c2ccc(F)c([N+](=O)[O-])c2)C(=O)c2ccc(C(=O)O)cc2)cc1,< 1000 nM,300 nM,1000 nM,2500 nM,< 1000 µg/mL,,
O=C(O)c1ccc(C(=O)/C(=C\c2ccc(F)c([N+](=O)[O-])c2)SCc2ccc(F)cc2)cc1,< 1000 nM,400 nM,1000 nM,2500 nM,< 1000 µg/mL,,
COc1ccc(C(=O)/C(=C\c2ccc(Br)cc2)S(=O)(=O)c2ccc(F)cc2)cc1,1000 nM,,1000 nM,,,,
Cc1ccc(S(=O)(=O)/C(=C/c2ccc(Cl)cc2)C(=O)c2ccc(Cl)cc2)cc1,1000 nM,,1000 nM,,,,
